From the RNAGym collection of RNA variant scans (doi:10.1126/science.aae0568)
Variants at the floor of the assay were thinned out.

B1: tRNA (parent)
chain: GUUCCGUUGGCGUAAUGGUAACGCGUCUCCCUCCUAAGGAGAAGACUGCGGGUUCGAGUCCCGUACGGAACG

Variants of: B1
Assay: yeast fitness relative to wild type (ratio to wild type); higher = fitter; tRNA-Arg(CCU), competitive growth, 37 C, YPD
Summary of the method: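 For this measurement, the tRNA-Arg(CCU) gene was varied by chemical synthesis at a 3% per-site mutation rate across 69 sites, and each variant was placed at the native genomic locus in Saccharomyces cerevisiae. The pooled strains went through a 24-hour competition in YPD at 37°C in six parallel replicates, with amplicons from start and end populations read by 100-nucleotide paired-end sequencing. Darwinian fitness relative to wild type followed from the change in each genotype's frequency. Genotypes needed ≥ 100 starting reads, and estimates < 0.5 were set to 0.5.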

| Variant | yeast fitness |
| --- | --- |
| C24G G39C | 0.608 |
| C24G G38A U53A | ≤ 0.5 |
| C24G A42C A70U | 0.616 |
| C24G G25A C34A C46G | ≤ 0.5 |
| C24G C30G A70G | 0.638 |
| C24G G44C G58C G68U | 0.516 |
| C24G C55U C61A | 0.515 |
| C24A U32C | 0.612 |
| C24G A40U A43U C49G G50C C61U C66U | ≤ 0.5 |
| C24G C30U A43U C60G A65C | ≤ 0.5 |
| C24G C29A A43U | ≤ 0.5 |
| C24A G44C U59A | ≤ 0.5 |
| C24A U59G C62U A70G | 0.54 |
| C24G A57G A70G | ≤ 0.5 |
| C24G A36C C55G | 0.587 |
| C24G G67A | 0.594 |
| C24G G67C | 0.622 |
| C24G G67U | ≤ 0.5 |
| C24G C34G A40G A45C C66G A69U | 0.596 |
| C24G C29U | 0.521 |
| C24G C29G | ≤ 0.5 |

| Variant | yeast fitness |
| --- | --- |
| C24G A36G A40C C55G G63C | ≤ 0.5 |
| C24G C33G C60A G63A | ≤ 0.5 |
| C24G C33G A36C A37C A42C C60U G67U | ≤ 0.5 |
| C24G A70U | 0.639 |
| C24G A43C G48A G58A G68C | ≤ 0.5 |
| C24G A36U A43U U64C | ≤ 0.5 |
| C24G A36G G50U U53A | ≤ 0.5 |
| C24G C66U | 0.533 |
| C24G C66G | 0.691 |
| C24G C27G C60U | 0.8 |
| C24G C30U C34U C55A | ≤ 0.5 |
| C24G C34G A43U G67C | ≤ 0.5 |
| C24G A42U A45C | ≤ 0.5 |
| C24G A42G A69U | ≤ 0.5 |
| C24G G44A C55U | ≤ 0.5 |
| C24G C27A A45C C62G | ≤ 0.5 |
| C24G G39C A45G U54A C55U | ≤ 0.5 |
| C24G C55A A65U | ≤ 0.5 |
| C24G A36C A65G A70C | ≤ 0.5 |
| C24G C34U U47A | ≤ 0.5 |
| C24G C30G | 0.53 |

| Variant | yeast fitness |
| --- | --- |
| C24G C30U | 0.553 |
| C24G C30A | 0.777 |
| C24A C46G U59C C62G | 0.617 |
| C24A C46G U59C C62U | ≤ 0.5 |
| C24A G56C | 0.626 |
| C24G C30U C34U | ≤ 0.5 |
| C24G G39C A45G U54A | ≤ 0.5 |
| C24A C46A G63A | 0.793 |
| C24G C33U A37U C55A G68C | ≤ 0.5 |
| C24G A40G A57U G68A | ≤ 0.5 |
| C24G A40C U64A A65C | ≤ 0.5 |
| C24A U32G A37G | ≤ 0.5 |
| C24A U26G A43C | 0.516 |
| C24G A43C A57U | ≤ 0.5 |
| C24G A42U G68A | ≤ 0.5 |
| C24G A36G | 0.557 |
| C24G C27G A45C | ≤ 0.5 |
| C24A U26G A43C C62G G63A C66G | 0.514 |
| C24G G25A C31G U64C | 0.75 |
| C24A U28C U64C C66U | ≤ 0.5 |
| C24G C29G C33A G48A C55G | ≤ 0.5 |

| Variant | yeast fitness |
| --- | --- |
| C24G U26A A45C | ≤ 0.5 |
| C24G C33U C62A A70G | ≤ 0.5 |
| C24A U54A | 0.634 |
| C24G C30A U47C | 0.586 |
| C24A U28C G56A | ≤ 0.5 |
| C24A U59G C66U A70C | 0.529 |
| C24G C34U A36C C46A U54A A57G | 0.566 |
| C24G C31G G51A | ≤ 0.5 |
| C24A C49U U59G C62U A70G | ≤ 0.5 |
| C24G C61U A69U | 0.516 |
| C24G G25C C27A U59A C62A | ≤ 0.5 |
| C24A U64G A70C | ≤ 0.5 |
| C24G C31G C33A G50C C55G A57U C62U U64C | ≤ 0.5 |
| C24G A36C A70C | 0.567 |
| C24G C33U C49G A57U C61G | ≤ 0.5 |
| C24G C33U A43G | ≤ 0.5 |
| C24G U26A | 0.609 |
| C24G A43G U47A | ≤ 0.5 |
| C24A C46A A70C | 0.851 |
| C24G C31U G48A C49U | 0.785 |
| C24G G48A G68A | ≤ 0.5 |
